Screens (PubChem)
FGF22 binding = shifts melting point of recombinant human FGF22; 340,000 tested, 1.5% active; AID 651658; recombinant FGF22 thermal shift, SYPRO orange fluorescence; percent of sucrose octasulfate shift, DMSO zero; activity (Tm shift, normalised), % at 9.99 µM;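 active = mean Tm shift, scaled 0 neutral to 100 positive control, at about 1.3% or above, every replicate too, limit read from the data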
Target sequence (Q9HCT0 whole entry, looked up): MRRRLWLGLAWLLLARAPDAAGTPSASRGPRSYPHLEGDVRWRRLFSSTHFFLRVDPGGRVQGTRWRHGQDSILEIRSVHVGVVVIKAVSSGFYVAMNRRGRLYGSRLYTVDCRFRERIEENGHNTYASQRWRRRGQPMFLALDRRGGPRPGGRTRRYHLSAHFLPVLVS
ZTA DNA inh = blocks Epstein-Barr virus ZTA, an EBNA-1 counter-screen | P03206 | 320,000 tested, 0.15% active | ZTA-DNA binding, fluorescence polarization | inhibition, % at 11 µM; in the data active = inhibition above about 33%
Target sequence (P03206 whole entry, looked up): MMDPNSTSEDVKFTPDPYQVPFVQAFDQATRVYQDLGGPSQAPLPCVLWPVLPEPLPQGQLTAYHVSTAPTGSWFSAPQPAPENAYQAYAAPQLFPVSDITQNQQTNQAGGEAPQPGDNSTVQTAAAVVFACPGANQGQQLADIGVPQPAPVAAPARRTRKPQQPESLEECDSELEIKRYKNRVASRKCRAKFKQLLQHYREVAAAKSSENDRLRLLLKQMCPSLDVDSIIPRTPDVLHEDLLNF
EBNA-1 inhibitor = blocks EBNA-1 binding to DNA | EBNA-1 DNA binding, fluorescence polarization | 300,000 tested, 0.34% active | AID 1950 | inhibition, % at 14.8 µM; in the data active = inhibition above about 28%
NS3 helicase inh = HCV NS3 helicase inhibition; NS3 helicase DNA unwinding, Cy5 molecular beacon fluorescence; inhibition, % at 10.9 µM; 290,000 tested, 0.56% active; AID 1800;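 active = inhibition above the mean of all tested compounds plus 3 SD, set per campaign, cut at about 35% in these data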
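Assay system: hepatitis C virus NS3 helicase domain fragment enzyme. Also added: annealed dual-labelled DNA beacon duplex, ATP-started. Timing: 1 h reaction at 25 °C, ATP-initiated. Technique: Cy5 fluorescence at 0 and 60 min, beacon hairpin quenching. Evaluation: % inhibition of unwinding. Replication: one well per compound.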
DNA FID counter-1 = counter-screen for HCV NS3 helicase inhibitors: DNA intercalator displacement; inhibition, % at 7.9 µM; 290,000 tested, 0.17% active; DNA fluorescent intercalator displacement, fluorescence;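 note: higher means more ethidium bromide displaced from hairpin DNA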
NR3A LBD binder = modulators (binders) of human NR3A ligand-binding domain. NR3A LBD differential scanning fluorimetry, Tm shift; 0% = protein alone, 100% = glycine-bound protein. 340,000 tested, 2.5% active. Tm shift relative to glycine control, % at 25 µM;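 active = melting temperature shift of at least 10% of the positive control shift, at one fixed dose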
NS3 hel confirm = HCV NS3 helicase inhibition, confirmation assay; shares compounds with NS3 helicase inh; NS3 helicase DNA unwinding, Cy5 molecular beacon fluorescence; inhibition, % at 10.9 µM; 1,600 tested, 31% active;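 active = inhibition above the mean of all tested compounds plus 3 SD, cutoff set per campaign, cut at about 36% in these data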
DNA FID counter-2 = counter-screen for HCV NS3 helicase inhibitors: DNA intercalator displacement | 1,600 tested, 4% active | shares compounds with NS3 helicase inh | DNA fluorescent intercalator displacement, fluorescence | inhibition, % at 7.9 µM;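 note: higher means more displacement of ethidium bromide from the DNA hairpin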
DNA FID DR = displaces fluorescent intercalator from DNA, HCV helicase counter-screen. shares compounds with NS3 helicase inh. fluorescent intercalator displacement from DNA, fluorescence. IC50, µM. 120 tested, under 10 active. AID 2172; call rule not given here
Large screens that a line does not name were inactive (follow-up assays come after a bar, where shown). This is a sample that favours compounds with a hit; in the whole collection about 3.6% have one here. Cut-off read from the data, not from the text of the source, unless noted: active = inhibition above about 37%; inactive = the rest.

C[C@@H]1CCCCO[C@@H](CN(C)S(=O)(=O)c2ccc(F)cc2)[C@@H](C)CN([C@H](C)CO)C(=O)c2cc(NC(=O)Nc3ccccc3)ccc2O1	none (no result: ZTA DNA inh, EBNA-1 inhibitor, NS3 helicase inh, DNA FID counter-1, NR3A LBD binder)
Cc1ccc(NC(CC(=O)c2ccccc2)C(=O)O)cc1Cl (configuration not stated)	none
CCc1nnc(NC(=O)CCS(=O)(=O)Cc2ccccc2)s1	none
COc1ccc(C2C3=C(CCCC3=O)Nc3nc(-c4cc(OC)c(OC)c(OC)c4)nn32)cc1OC (configuration not stated)	none (no result: FGF22 binding)
O=C(NCC[C@@H]1CC[C@@H](NS(=O)(=O)c2ccccc2)[C@H](CO)O1)c1cc(Cl)cc(Cl)c1	none (no result: ZTA DNA inh, EBNA-1 inhibitor, NS3 helicase inh, DNA FID counter-1, NR3A LBD binder)
CCOC(=O)c1cc(-c2ccc(/C=C3/C(=O)NC(=O)C(C#N)=C3C)o2)ccc1Cl	NS3 helicase inh 50 | NS3 hel confirm 71 | DNA FID counter-2 75
COc1cc(/C=C2\C(=N)N3N=C(C)SC3=NC2=O)cc(OC)c1OCCOc1ccccc1C	NS3 helicase inh 45 | NS3 hel confirm inactive | DNA FID counter-2 inactive
O=C(Cn1cnc2ccccc2c1=O)NCCC(=O)N1CCN(Cc2ccccc2)CC1	NS3 helicase inh 38 (no result: FGF22 binding) | NS3 hel confirm inactive | DNA FID counter-2 inactive
CCc1cc2c(=O)n(Cc3ccco3)c(SCC(=O)N3CCCc4ccccc43)nc2s1	NS3 helicase inh 43 (no result: FGF22 binding) | NS3 hel confirm inactive | DNA FID counter-2 inactive
COc1cc(CC(CC(=O)O)CC(C)OCc2ccccc2)cc(OC)c1 (configuration not stated)	NS3 helicase inh 39 | NS3 hel confirm inactive | DNA FID counter-2 inactive
CCOC(=O)n1c(=O)n(C)c2ccc(Br)cc21	NS3 helicase inh 112 | NS3 hel confirm inactive | DNA FID counter-2 inactive
COc1cccc(OCCOc2ccc(/C=C3\C(=N)N4N=C(S(C)(=O)=O)SC4=NC3=O)cc2OC)c1	NS3 helicase inh 48 (no result: ZTA DNA inh, EBNA-1 inhibitor) | NS3 hel confirm 53 | DNA FID counter-2 inactive
Cc1cccc(Nc2ncccc2C(=O)O)c1C	none
COc1ccccc1-c1nnc(NC(=O)c2ccc(S(=O)(=O)N3CCCC3)cc2)o1	NS3 helicase inh 53 | NS3 hel confirm inactive | DNA FID counter-2 inactive
O=c1c2ccccc2oc2cc(OCc3cccc(F)c3)cc(O)c12	NS3 helicase inh 37 (no result: ZTA DNA inh, EBNA-1 inhibitor) | NS3 hel confirm inactive | DNA FID counter-2 inactive
CC1=C(C#N)C(=O)NC(=O)/C1=C\c1ccc(-c2ccc(C)cc2[N+](=O)[O-])o1	NS3 helicase inh 40 (no result: FGF22 binding, ZTA DNA inh, EBNA-1 inhibitor) | NS3 hel confirm 63 | DNA FID counter-2 49
COc1ccc(/C=C/c2nc3ccccc3c(=O)n2-c2cccc(C(=O)O)c2)cc1	NS3 helicase inh 41 | NS3 hel confirm inactive | DNA FID counter-2 inactive
CCc1nnc(NS(=O)(=O)c2ccc(NC(=S)NC(=O)c3ccc(OC)cc3)cc2)s1	NS3 helicase inh 37 (no result: FGF22 binding) | NS3 hel confirm 52 | DNA FID counter-2 inactive
Cc1ccc(NC(=O)c2cc3c(s2)CCCC3)cc1	none
COc1cccc(CN2CCN(Cc3cc4ccccc4[nH]3)CC2CCO)c1 (configuration not stated)	none
COc1cc(/C=C/C(=O)NCc2nc3ccccc3[nH]2)cc(OC)c1OC	none
CC(C)CSC1=NSC2=NC(=O)/C(=C\c3cccs3)C(=N)N12	NS3 helicase inh 37, NR3A LBD binder 11 (no result: FGF22 binding) | NS3 hel confirm 53 | DNA FID counter-2 inactive
CC1CCN(CCCNC(=O)CN2C(=O)CSc3ccc(S(=O)(=O)N4CCOCC4)cc32)CC1	none
COc1ccc(S(=O)(=O)Nc2cccc3c2O[C@H](CN(C)S(=O)(=O)c2ccc(C)cc2)[C@@H](C)CN([C@H](C)CO)C3=O)cc1	none (no result: ZTA DNA inh, EBNA-1 inhibitor, NS3 helicase inh, DNA FID counter-1, NR3A LBD binder)
Cc1ccc(C(CCN(Cc2ccccc2)C(=O)c2ccco2)c2ccco2)cc1 (configuration not stated)	NS3 helicase inh 54 | NS3 hel confirm 55 | DNA FID counter-2 inactive | DNA FID DR inactive
CCOc1cc(/C=C2\C(=N)N3N=C(C)SC3=NC2=O)ccc1OCCOc1cccc(OC)c1	none
Cc1ccc(C2=NC(C(F)(F)F)(C(F)(F)F)c3c(n(-c4ccc(F)cc4)c(=O)[nH]c3=O)N2)cc1	none (no result: FGF22 binding)
O=C(NCc1ccc(F)cc1)C(c1ccccc1)N(C(=O)c1csnn1)c1ccccc1 (configuration not stated)	none
CN(C)c1ccc(O)c2c1CC1CC3[C@@H](N(C)C)C(=O)C(C(N)=O)=C(O)[C@]3(O)C(=O)C1=C2O (some centres not stated)	NS3 helicase inh 39 | NS3 hel confirm 36 | DNA FID counter-2 inactive | DNA FID DR inactive
CCOc1cc(/C=C2\C(=N)N3N=C(CC)SC3=NC2=O)ccc1OCCOc1ccc(NC(C)=O)cc1	NS3 helicase inh 54 | NS3 hel confirm inactive | DNA FID counter-2 inactive
COc1ccc(S(=O)(=O)N[C@@H]2CC[C@@H](CCn3cc(C(C)C)nn3)O[C@@H]2CO)cc1	none (no result: ZTA DNA inh, EBNA-1 inhibitor, NS3 helicase inh, DNA FID counter-1, NR3A LBD binder)
CCCNC(=O)Cn1c(=O)/c(=C\c2ccc(-c3cccc([N+](=O)[O-])c3)o2)s/c1=C\C(=O)C(C)(C)C	none (no result: FGF22 binding)
COc1ccc(N(CC(=O)Nc2ccccc2C(=O)N2CCOCC2)S(=O)(=O)c2ccc(F)cc2)cc1	none (no result: FGF22 binding)
CCOC(=O)C(C(C)=O)c1c(Br)c(O)c(O)c2c(C(=O)c3ccc(C)cc3)coc12 (configuration not stated)	NS3 helicase inh 38 (no result: FGF22 binding) | NS3 hel confirm inactive | DNA FID counter-2 inactive
CN(C)c1cccc2c(S(=O)(=O)N3CCCC3)cccc12	NS3 helicase inh 36 | NS3 hel confirm inactive | DNA FID counter-2 inactive
COc1cc(/C=C/[N+](=O)[O-])ccc1OCc1cccc(C(=O)O)c1	NS3 helicase inh 36 (no result: FGF22 binding, ZTA DNA inh, EBNA-1 inhibitor) | NS3 hel confirm 69 | DNA FID counter-2 inactive
C[C@@H]1CCCCO[C@H](CN(C)C(=O)NC2CCCCC2)[C@H](C)CN([C@@H](C)CO)C(=O)c2cc(NS(=O)(=O)c3ccc(Cl)cc3)ccc2O1	none (no result: ZTA DNA inh, EBNA-1 inhibitor, NS3 helicase inh, DNA FID counter-1, NR3A LBD binder)
COc1cccc(C(N)=O)c1OC(=O)Cc1ccccc1F	NS3 helicase inh 40 | NS3 hel confirm inactive | DNA FID counter-2 inactive
CCCCC1(C)OC(=O)C(=Cc2ccc(-c3ccc(Cl)c(C(=O)O)c3)o2)C(=O)O1 (configuration not stated)	FGF22 binding 3.8, NS3 helicase inh 67 | NS3 hel confirm 77 | DNA FID counter-2 inactive
CCOC(=O)C1(Cc2cccc(Cl)c2)CCCN(C(=O)c2ccoc2C)C1 (configuration not stated)	NS3 helicase inh 44 (no result: ZTA DNA inh, EBNA-1 inhibitor) | NS3 hel confirm inactive | DNA FID counter-2 inactive
